Reference: PubChem BioAssay
Inconclusive results are not listed.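 The calls were made as follows, unless noted: active = cell viability at or below a set limit in both duplicate runs, the limit being the all-compound median minus 4 SD (cut at about 23% in these data, passing the limit was not always enough); inconclusive = no clear call, values can overlap the other calls; inactive = the rest.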

Experiments:
[1] = OD615 S. cerevisiae growth inhibition, permissive medium, pilot counter-assay, permissive growth control for S. cerevisiae lifespan shortening project (AID 705;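 active = growth inhibition above 25% in both replicates, a cutoff set 3 SD above the mean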); details: OD615, 24 h, at 10 µM, hits give high values
In short: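 System: Engineered DeaD yeast | Buffer or medium: SC raffinose/galactose permissive medium | Doses: 10 µM single dose, 0.25% DMSO | Times: 24 h exposure, 30 °C | Measured by: OD615 turbidity read | Read-out: Yeast growth inhibition indicated by reduced 24 h OD615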

[2] = Restrictive medium S. cerevisiae growth inhibition, OD615, pilot screen of yeast lifespan reduction project, restrictive growth control (AID 706;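 active = growth inhibition above a set limit, 3 SD over mean compound inhibition, in both replicates, cut at about 43% in these data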;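 also: modified DeaD lifespan yeast strain shifted to restrictive glucose medium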); details: OD615, 48 h, at 10 µM, hits give high values
In short: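 Assay system: engineered S. cerevisiae DeaD strain; Buffer or medium: CSMM-D glucose medium; Dosing: 10 µM compound, 0.25% DMSO; Times: cell pre-growth 4 h, compound exposure 48 h, 30 °C; Detection: absorbance (optical density) measured at 615 nm.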

[3] = viability gain of MRP-1-high H69AR cells under doxorubicin, pilot screen, MRP-1 activator project, CellTiter-Glo, duplicate (AID 807;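 active = viability increase at or above a cutoff of the median across tested compounds plus 3 SD, cut at about 8.5% in these data, passing the limit was not always enough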;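 also: compound pretreatment 18-22 h then 72 h combined with doxorubicin; 0% = doxorubicin alone and 100% = vehicle without doxorubicin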); details: H69AR viability with doxorubicin, CellTiter-Glo luminescence; at 10 µM; hits give high values
[4] = growth suppression of beta-catenin knockout HCT116, pilot screen, human colon tumor cells (AID 823); details: CellTiter-Glo, 60 h, at 10 µM, hits give low values;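 also: 0% = wells killed by 20 µM Hyamine and 100% = untreated DMSO cell wells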
[5] = growth suppression of PTEN-deleted HCT116, pilot screen, cell-based, HCT116 clonal line, CellTiter-Glo (AID 824;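 active = viability at or below 27.92% in each of two runs, the all-compound median minus 4 SD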;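 also: 0% = 20 µM Hyamine control and 100% = vehicle cell control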); details: 60 h, at 10 µM, hits give low values
[6] = inhibitors of the yeast RAM network, pilot screen, dse1pr::URA3 reporter, 5-FOA selection (AID 869;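 active = inhibition over a set limit, the all-compound mean plus 3 SD, in both replicate runs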;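 also: 0% = DMSO wells with no growth and 100% = 10 µM 1-NA-PP1 with full growth; RAM network block rescues cells from 5-FOA so hits raise OD615 growth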); details: S. cerevisiae dse1pr::URA3 5-FOA growth, OD615, 2 d; at 10 µM; hits give high values; strain carries analog-sensitive mutant Cbk1 kinase
[7] = RAM signaling pathway blockade in yeast – S. cerevisiae, Pdr1DBD-CYC8 efflux-inhibited sensitized strain, primary screen (AID 1298;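 active = RAM network inhibition above 8.4% in each of two replicates, 3 SD over the compound average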;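 also: 0% = DMSO untreated cells without growth and 100% = 10 µM 1-NA-PP1 full growth; higher means more yeast growth rescued from 5-FOA killing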); details: S. cerevisiae cbk1-as DSE1-URA3 strain, 5-FOA growth OD615, 2 d; at 50 µM; hits give high values

CCOC(=O)c1cc(-c2ccc(C)cc2)n(CC(=O)NCc2ccco2)c1C
inactive: growth inhibition [1] 12.1% | growth inhibition [2] -7.09% | viability increase [3] -5.81% | viability [4] 74.6% | viability [5] 77.5% | inhibition [6] 3.1% | RAM network inhibition [7] 5.82%

Cc1ccccc1NC(=O)c1ocnc1C
inactive: growth inhibition [1] -1.01% | growth inhibition [2] -8.43% | viability increase [3] -1.48% | viability [4] 101% | viability [5] 92.3% | inhibition [6] 0.18% | RAM network inhibition [7] 4.25%

Cc1ccc(/C(O)=C2\C(=O)C(=O)N(CCN(C)C)C2c2ccccc2F)cc1 (stereo not given)
inactive: growth inhibition [1] -10.5% | growth inhibition [2] -5.25% | viability increase [3] -2.92% | viability [4] 88.3% | viability [5] 87.1% | inhibition [6] -0.9% | RAM network inhibition [7] -1.02%

CCc1nnc(NC(=O)c2ccc(S(=O)(=O)N(CCOC)CCOC)cc2)s1
inactive: growth inhibition [1] -9.86% | growth inhibition [2] -3% | viability increase [3] 3.39% | viability [4] 115% | viability [5] 107% | inhibition [6] 0.77% | RAM network inhibition [7] 1.29%

CC1CCCC(C)N1CCCNC(=O)c1cc2c(=O)n(C)c3ccccc3c2n1C (stereo not given)
inactive: growth inhibition [1] -11.5% | growth inhibition [2] -10.6% | viability increase [3] -6.03% | viability [4] 68.9% | viability [5] 71.5% | inhibition [6] -0.625% | RAM network inhibition [7] 2.26%

NC(=O)c1cccc(S(=O)(=O)N2CC(c3ccccc3)CC2=O)c1 (stereo not given)
inactive: growth inhibition [1] -15.8% | growth inhibition [2] -15% | viability increase [3] -1.11% | viability [4] 99.5% | viability [5] 96.1% | inhibition [6] 0.075% | RAM network inhibition [7] -0.76%

CCc1nnc(NC(=O)CSc2nccn2-c2cc(C)cc(C)c2)s1
inactive: growth inhibition [1] 3.21% | growth inhibition [2] 23% | viability increase [3] -6.31% | viability [4] 86.2% | viability [5] 75.8% | inhibition [6] 0.195% | RAM network inhibition [7] -1.37%

COc1ccc(C2C(C(=O)Nc3cccnc3)=C(C)Nc3nc(-c4ccco4)nn32)cc1 (stereo not given)
inactive: growth inhibition [1] 4.86% | growth inhibition [2] -9.13% | viability increase [3] -1.69% | viability [4] 108% | viability [5] 104% | inhibition [6] 0.55% | RAM network inhibition [7] 2.07%

O=C(NCc1ccc(Cl)c(Cl)c1)c1ccco1
inactive: growth inhibition [1] -5.02% | growth inhibition [2] -2.23% | viability increase [3] -3.58% | viability [4] 90.8% | viability [5] 84.9% | inhibition [6] 1.23% | RAM network inhibition [7] 3.74%

COc1ccc(Cc2nnc(Nc3ccc(C)cc3C)[nH]c2=O)cc1
inactive: growth inhibition [1] -10.4% | growth inhibition [2] -12.6% | viability increase [3] -1.16% | viability [4] 91.2% | viability [5] 94.2% | inhibition [6] 1.08% | RAM network inhibition [7] 7.16%

O=C(NCCCNC(=O)c1ccco1)c1ccco1
inactive: growth inhibition [1] -0.405% | growth inhibition [2] 0.005% | viability increase [3] -2.35% | viability [4] 99.9% | viability [5] 107% | inhibition [6] -0.525% | RAM network inhibition [7] 0.16%

O=C(Cn1cnc2c(nnn2-c2ccccc2)c1=O)NCc1ccco1
inactive: growth inhibition [1] 1.43% | growth inhibition [2] 3.14% | viability increase [3] -3.77% | viability [4] 104% | viability [5] 89.8% | inhibition [6] 0.32% | RAM network inhibition [7] 0.83%

CCCCN1C(=O)/C(=C2\SC(N3CCCCC3)=NC2=O)c2ccccc21
inactive: growth inhibition [1] -4.39% | growth inhibition [2] 14.6% | viability increase [3] -2.31% | viability [4] 48.4% | viability [5] 45.8% | inhibition [6] 1.53% | RAM network inhibition [7] 3.38%

CC(c1ccccc1)C1C(C#N)=C(N)OC2=C1C(=O)CCC2 (stereo not given)
inactive: growth inhibition [1] -19% | growth inhibition [2] -12.4% | viability increase [3] -0.93% | viability [4] 88% | viability [5] 91.3% | inhibition [6] 3.24% | RAM network inhibition [7] 1.95%

O=S(=O)(c1ccc(Br)cc1)N1CCn2c(nc3ccccc32)C1
inactive: growth inhibition [1] -6.87% | growth inhibition [2] -3.65% | viability increase [3] -2.52% | viability [4] 101% | viability [5] 97.5% | inhibition [6] 2.46% | RAM network inhibition [7] 6.31%

CC(NC(=O)Cc1ccccc1)c1nc2ccccc2[nH]1 (stereo not given)
inactive: growth inhibition [1] -3.99% | growth inhibition [2] -1.91% | viability increase [3] -1.22% | viability [4] 108% | viability [5] 97.1% | inhibition [6] 0.08% | RAM network inhibition [7] 3.75%

CCCCN(C)CCC(=O)Nc1ccc(OC)cc1OC
inactive: growth inhibition [1] -0.81% | growth inhibition [2] -1.21% | viability increase [3] -3.73% | viability [4] 88.5% | viability [5] 86.4% | inhibition [6] 2.29% | RAM network inhibition [7] -1.48%

CCOc1ccc(N(CC(=O)NCc2ccc(F)cc2)S(=O)(=O)c2c(C)noc2C)cc1
inactive: growth inhibition [1] -15.6% | growth inhibition [2] -8.36% | viability increase [3] -1.36% | viability [4] 99.3% | viability [5] 92.8% | inhibition [6] 2.25% | RAM network inhibition [7] 2.84%

O=C(Nc1ccc(Br)cc1F)c1ccncc1
inactive: growth inhibition [1] -7.26% | growth inhibition [2] -13.4% | viability increase [3] 1.37% | viability [4] 97% | viability [5] 98.6% | inhibition [6] 2.7% | RAM network inhibition [7] 5.07%

O=C(CC1SC(=Nc2ccccc2)N(CCCO)C1=O)Nc1ccc(Cl)cc1 (stereo not given)
inactive: growth inhibition [1] -6.75% | growth inhibition [2] -7.97% | viability increase [3] -6.7% | viability [4] 48.1% | viability [5] 42.1% | inhibition [6] 0.52% | RAM network inhibition [7] 1.29%

CCC(C)NS(=O)(=O)c1ccc(NC(=O)c2c(-c3ccccc3)noc2C)cc1 (stereo not given)
inactive: growth inhibition [1] -6.46% | growth inhibition [2] -11% | viability increase [3] -0.12% | viability [4] 86.3% | viability [5] 71.1% | inhibition [6] 0.48% | RAM network inhibition [7] 5.94%

O=C1CCC(C(=O)N(c2ccccc2)C2(C(=O)NC3CCCCC3)CCCCC2)N1 (stereo not given)
inactive: growth inhibition [1] 1.54% | growth inhibition [2] 2.4% | viability increase [3] -0.07% | viability [4] 94.3% | viability [5] 97.2% | inhibition [6] 0.505% | RAM network inhibition [7] 1.6%

CCOc1ccc(CCNC(=O)c2oc3c(c2C)-c2[nH]ncc2CC3)cc1OCC
inactive: growth inhibition [1] -11.9% | growth inhibition [2] -11.6% | viability increase [3] -2.93% | viability [4] 105% | viability [5] 92.7% | inhibition [6] 1.57% | RAM network inhibition [7] 9.8%

COc1ccc(OC)c2c1sc(=NC(=O)C(C)(C)C)n2C
inactive: growth inhibition [1] -7.64% | growth inhibition [2] 6.31% | viability increase [3] -6.23% | viability [4] 84.1% | viability [5] 79.6% | inhibition [6] 3.72% | RAM network inhibition [7] 6.93%

O=C(c1coc2ccccc2c1=O)N1CCN(c2cccc(C(F)(F)F)c2)CC1
inactive: growth inhibition [1] -20% | growth inhibition [2] -32.1% | viability increase [3] 0.69% | viability [4] 99.8% | viability [5] 99.9% | inhibition [6] 1.23% | RAM network inhibition [7] 5.68%

NC(=O)C1CCN(C(=O)c2cc3ccccn3n2)CC1
inactive: growth inhibition [1] 0.24% | growth inhibition [2] -0.18% | viability increase [3] -0.34% | viability [4] 103% | viability [5] 98.2% | inhibition [6] 0.505% | RAM network inhibition [7] 1.35%

CN(C)CCNC(=O)c1ccc(CS(=O)(=O)c2ccc(Br)cc2)o1
inactive: growth inhibition [1] 3.18% | growth inhibition [2] 4.8% | viability increase [3] -0.05% | viability [4] 103% | viability [5] 103% | inhibition [6] 0.565% | RAM network inhibition [7] 2.81%

COc1ccc(CCNC(=O)Cc2cc(=O)[nH]c(=O)[nH]2)cc1OC
inactive: growth inhibition [1] 6.42% | growth inhibition [2] 3% | viability increase [3] -0.97% | viability [4] 96.7% | viability [5] 97.6% | inhibition [6] 1.35% | RAM network inhibition [7] 1.23%

CCOC(=O)C1=C(C)Nc2nc(C)nn2C1c1ccc(OC)c(OC)c1 (stereo not given)
inactive: growth inhibition [1] -6.55% | growth inhibition [2] -3.96% | viability increase [3] -3.45% | viability [4] 99.5% | viability [5] 102% | inhibition [6] 0.77% | RAM network inhibition [7] 0.06%

CC1=C(C(N)=O)C(c2ccccc2)n2nc(-c3cccs3)nc2N1 (stereo not given)
inactive: growth inhibition [1] -9.84% | growth inhibition [2] 2.11% | viability increase [3] -3.8% | viability [4] 101% | viability [5] 93.8% | inhibition [6] 2.46% | RAM network inhibition [7] 3.65%

CCn1cc(C(=O)NC2CCCCCC2)c(=O)c2cc(S(=O)(=O)N3CCCCC3)ccc21
inactive: growth inhibition [1] -3.87% | growth inhibition [2] -20.1% | viability increase [3] -8.11% | viability [4] 72.2% | viability [5] 69.8% | inhibition [6] 0.625% | RAM network inhibition [7] 2.45%

COc1ccc(C2C(C(=O)NCCN(C)C)c3ccccc3C(=O)N2C)cc1OC (stereo not given)
inactive: growth inhibition [1] -7.69% | growth inhibition [2] -1.69% | viability increase [3] -0.77% | viability [4] 100% | viability [5] 97.9% | inhibition [6] -0.2% | RAM network inhibition [7] 1.92%

Cc1nnc(NC(=O)CSc2nc3c(c(=O)n2CCc2ccccc2)SC(C)C3)s1 (stereo not given)
inactive: growth inhibition [1] -9.82% | growth inhibition [2] -15.6% | viability increase [3] 0.33% | viability [4] 101% | viability [5] 103% | inhibition [6] 3.13% | RAM network inhibition [7] 6.06%

CCOC(=O)C1CCN(C(c2ccc(OC)c(OC)c2)c2sc3nc(C)nn3c2O)CC1 (stereo not given)
inactive: growth inhibition [1] -3.62% | growth inhibition [2] 9.57% | viability increase [3] -2.25% | viability [4] 95.4% | viability [5] 96.1% | inhibition [6] -0.01% | RAM network inhibition [7] -0.97%

CC(=O)Nc1cccc(N(C)C)c1
inactive: growth inhibition [1] 3.45% | growth inhibition [2] 5.4% | viability increase [3] -0.76% | viability [4] 96.1% | viability [5] 105% | inhibition [6] 1.44% | RAM network inhibition [7] 1.55%
